How the values were obtained:
[1] = target: T1, Sodium-dependent dopamine transporter (Rattus norvegicus, UniProt P23977); assay: Inhibition of high affinity uptake of [3H]-DA by dopamine transporter in nerve endings obtained from rat brain.
Procedure, shortened: (§1)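 Reuptake inhibition reported as Ki; values are mean ± standard error of at least three experiments.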

[2] = target: Norepinephrine transporter (Rattus norvegicus, UniProt Q9WTR4); assay: Inhibition of high affinity uptake of [3H]NE by norepinephrine transporter in nerve endings obtained from rat brain.; procedure, shortened: as §1
Sequence of Norepinephrine transporter (Q9WTR4 whole entry): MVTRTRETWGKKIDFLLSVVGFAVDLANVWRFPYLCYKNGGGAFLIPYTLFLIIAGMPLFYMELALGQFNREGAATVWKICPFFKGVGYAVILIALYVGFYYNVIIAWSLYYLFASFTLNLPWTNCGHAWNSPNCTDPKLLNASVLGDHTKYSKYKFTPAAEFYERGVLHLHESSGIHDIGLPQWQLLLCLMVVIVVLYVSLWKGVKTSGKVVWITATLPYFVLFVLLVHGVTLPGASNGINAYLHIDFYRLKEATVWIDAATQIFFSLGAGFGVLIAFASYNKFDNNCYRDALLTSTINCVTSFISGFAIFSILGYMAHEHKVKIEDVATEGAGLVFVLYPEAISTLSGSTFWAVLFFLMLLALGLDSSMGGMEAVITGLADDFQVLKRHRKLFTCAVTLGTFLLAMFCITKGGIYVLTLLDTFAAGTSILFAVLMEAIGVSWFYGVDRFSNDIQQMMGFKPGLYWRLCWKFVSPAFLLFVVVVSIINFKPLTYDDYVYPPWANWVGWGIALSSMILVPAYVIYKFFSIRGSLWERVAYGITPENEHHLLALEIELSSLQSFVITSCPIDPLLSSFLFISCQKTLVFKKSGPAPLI

[3] = target: Monoamine transporters; serotonin & dopamine (Rattus norvegicus) (UniProt P31652+P23977); assay: Ratio of Ki at 5-HT transporter and Ki at dopamine transporter.; type: protein assay
Sequence of Monoamine transporters; serotonin & dopamine (Rattus norvegicus) (P23977 whole entry, looked up): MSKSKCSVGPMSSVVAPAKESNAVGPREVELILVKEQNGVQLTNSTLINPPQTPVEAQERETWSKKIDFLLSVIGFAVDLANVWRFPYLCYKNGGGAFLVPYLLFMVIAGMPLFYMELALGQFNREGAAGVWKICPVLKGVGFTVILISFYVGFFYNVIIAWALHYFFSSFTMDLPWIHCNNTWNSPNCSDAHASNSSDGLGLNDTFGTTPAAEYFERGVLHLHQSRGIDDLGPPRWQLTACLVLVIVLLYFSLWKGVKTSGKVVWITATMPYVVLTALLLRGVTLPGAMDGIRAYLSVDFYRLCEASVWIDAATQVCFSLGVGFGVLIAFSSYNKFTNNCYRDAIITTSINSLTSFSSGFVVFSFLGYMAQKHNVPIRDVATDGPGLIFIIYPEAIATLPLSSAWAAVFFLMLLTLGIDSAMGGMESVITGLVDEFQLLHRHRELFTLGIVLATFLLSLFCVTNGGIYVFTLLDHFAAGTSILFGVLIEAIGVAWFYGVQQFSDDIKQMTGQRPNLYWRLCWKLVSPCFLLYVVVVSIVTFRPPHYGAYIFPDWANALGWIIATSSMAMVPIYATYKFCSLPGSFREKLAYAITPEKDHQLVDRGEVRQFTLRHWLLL
Sequence of Monoamine transporters; serotonin & dopamine (Rattus norvegicus) (P31652 whole entry, looked up): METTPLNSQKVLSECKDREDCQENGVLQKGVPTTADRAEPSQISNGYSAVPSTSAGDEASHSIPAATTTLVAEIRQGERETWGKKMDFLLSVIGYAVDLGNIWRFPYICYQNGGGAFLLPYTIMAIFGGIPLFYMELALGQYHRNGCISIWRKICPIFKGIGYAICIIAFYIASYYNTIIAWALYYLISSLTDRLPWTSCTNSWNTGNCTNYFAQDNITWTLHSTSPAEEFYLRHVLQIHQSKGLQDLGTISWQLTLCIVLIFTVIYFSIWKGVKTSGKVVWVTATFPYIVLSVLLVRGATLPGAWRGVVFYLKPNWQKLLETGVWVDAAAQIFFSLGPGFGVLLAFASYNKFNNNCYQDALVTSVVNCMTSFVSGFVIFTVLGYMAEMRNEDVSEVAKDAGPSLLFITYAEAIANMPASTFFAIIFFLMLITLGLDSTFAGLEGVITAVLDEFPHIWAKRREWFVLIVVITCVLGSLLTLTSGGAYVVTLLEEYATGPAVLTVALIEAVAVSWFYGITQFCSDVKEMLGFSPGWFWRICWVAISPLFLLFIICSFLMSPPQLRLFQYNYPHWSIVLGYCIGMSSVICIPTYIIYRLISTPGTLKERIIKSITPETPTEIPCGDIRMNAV
Procedure, shortened: (§2)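 Selectivity ratio calculated from Ki values measured in the monoamine reuptake assays, each Ki being the mean ± standard error of at least three experiments.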

[4] = target: Monoamine transporters; Norepininephrine & dopamine (Rattus norvegicus) (UniProt P23977+Q9WTR4); assay: Ratio of Ki at norepinephrine transporter and Ki at dopamine transporter.; type: protein assay; procedure, shortened: as §2
[5] = target: Monoamine transporters; Norepinephrine & serotonin (Rattus norvegicus) (UniProt P31652+Q9WTR4); assay: Ratio of Ki at norepinephrine transporter and Ki at 5-HT transporter.; type: protein assay; procedure, shortened: as §2
[6] = target: Sodium-dependent serotonin transporter (Rattus norvegicus, UniProt P31652); assay: Inhibition of high affinity uptake of [3H]5-HT by serotonin transporter in nerve endings obtained from rat brain.; procedure, shortened: as §1
Sequence of Sodium-dependent serotonin transporter (P31652 whole entry): as the sequence (P31652 whole entry, looked up) above

[7] = target: T1, Sodium-dependent dopamine transporter; assay: 373 Ability to inhibit high affinity uptake of [3H]DA using rat nerve endings obtained from brain regions enriched in dopamine transporter; procedure, shortened: as §1

T1 sequence (P23977 whole entry): as the sequence (P23977 whole entry, looked up) above

| Structure (SMILES) | Ki [1] [µM] | Ki [2] [µM] | Ratio [3] | Ratio [4] | Ratio [5] | Ki [6] [µM] | Ki [7] [µM] |
| --- | --- | --- | --- | --- | --- | --- | --- |
| COC(=O)C1CN(CCCF)CC[C@@H]1c1ccc(Cl)cc1 (some centres not stated) | 4.28 | 0.335 | > 2.3 | 0.08 | < 0.03 | > 10 |  |
| COC(=O)C1CN(CCC(c2ccccc2)c2ccccc2)CC[C@@H]1c1ccc(Cl)cc1 (some centres not stated) | 4.29 | 4.34 | 0.63 | 1.01 | 1.61 | 2.69 |  |
| Cc1noc(C2CNCC[C@@H]2c2ccc(Cl)cc2)n1 (some centres not stated) |  | 0.034 | 1.97 | 0.18 | 0.09 | 0.373 | 0.189 |
| COC(=O)C1CN(Cc2ccc(O)cc2)CC[C@@H]1c1ccc(Cl)cc1 (some centres not stated) | 1.62 | 1.08 | 1.64 | 0.67 | 0.41 | 2.65 |  |
| COC(=O)[C@@H]1CN(CCc2ccccc2)CC[C@@H]1c1ccc(Cl)cc1 | 1.02 | 0.233 | 1.84 | 0.23 | 0.12 | 1.88 |  |
| Cc1noc(C2CN(C)CC[C@@H]2c2ccc(Cl)cc2)n1 (some centres not stated) | 0.187 | 0.256 | 31.8 | 1.37 | 0.04 | 5.96 |  |
| COC(=O)C1CNCC[C@@H]1c1ccc(Cl)cc1 (some centres not stated) | 0.279 | 0.0079 | 1.56 | 0.03 | 0.02 | 0.434 |  |
| CCOC(=O)CCN1CC[C@H](c2ccc(Cl)cc2)C(C(=O)OC)C1 (some centres not stated) | > 10 | 2.1 |  | < 0.21 | < 0.21 | > 10 |  |
| COC(=O)C1CN(CCCc2ccccc2)CC[C@@H]1c1ccc(Cl)cc1 (some centres not stated) | 0.81 | 0.488 | 4.04 | 0.6 | 0.15 | 3.27 |  |
| COC(=O)C1CN(C(C)=O)CC[C@@H]1c1ccc(Cl)cc1 (some centres not stated) | > 10 | > 10 |  |  |  | > 10 |  |
| COC(=O)C1CN(S(=O)(=O)c2ccccc2)CC[C@@H]1c1ccc(Cl)cc1 (some centres not stated) |  | 16.1 | 1.85 | 0.83 | 0.45 | 36.1 |  |
| CN1CC[C@H](c2ccc(Cl)cc2)[C@@H](CO)C1 | 0.497 | 0.198 | 3.12 | 0.4 | 0.13 | 1.55 |  |
| COC(=O)[C@@H]1CN(Cc2ccccc2)CC[C@@H]1c1ccc(Cl)cc1 | 3.28 | 2.98 | 0.67 | 0.91 | 1.36 | 2.19 |  |
| OCC1CNCC[C@@H]1c1ccc(Cl)cc1 (some centres not stated) | 0.836 | 0.069 | 0.29 | 0.08 | 0.29 | 0.239 |  |
| COC(=O)[C@H]1CN(CCc2ccccc2)CC[C@@H]1c1ccc(Cl)cc1 | 1.08 | 0.142 | 2.68 | 0.13 | 0.05 | 2.89 |  |
| COC(=O)C1CN(C(C)C)CC[C@@H]1c1ccc(Cl)cc1 (some centres not stated) | 6.98 | 1.84 | 0.54 | 0.26 | 0.49 | 3.74 |  |
| COC(=O)C1CN(CCCCl)CC[C@@H]1c1ccc(Cl)cc1 (some centres not stated) | 3.15 | 0.441 | > 3.17 | 0.14 | < 0.04 | > 10 |  |
